Measured values reported in ChEMBL document CHEMBL2021913, “Synthesis and biological evaluation of some novel thiazole substituted benzotriazole derivatives” (2012).
In brackets after ≈: the same amount, converted by molar mass. Activity calls are given as the source filed them. The rule behind the calls is not given here.

Experiments:
Type in all cases: functional
[1] = test system: Candida albicans; test: Antimicrobial activity against Candida albicans 3471 at 128 ug/disc at 37 degC after 24 to 72 hrs by agar-well diffusion assay; settings: for zone of inhibition at 128 µg/disc: read-out: DIZ
Summary of the method: (§1)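 Potato dextrose agar base plates overlaid with seeded agar cooled to 40 °C and inoculated with spores from 10-day cultures, final 1 × 10⁶ spores/mL. Compounds dissolved in DMSO at 128 µg/mL and applied on 6 mm filter-paper discs placed on chilled seeded medium. Nystatin positive control, DMSO negative control. Incubation 24–72 h at 37 °C. Inhibition zone diameter read by vernier caliper.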

[2] = test system: Staphylococcus aureus; test: Antimicrobial activity against Staphylococcus aureus 2079 at 128 ug/disc at 35 degC after 24 hrs by agar-well diffusion assay; settings: for zone of inhibition at 128 µg/disc: Staphylococcus aureus, 2079, 24 h, read-out: DIZ
Summary of the method: (§2)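 Agar-well diffusion: 24 h bacterial cultures adjusted to 0.5 McFarland (1.5 × 10⁸ CFU/mL) and mixed into molten Mueller-Hinton agar before pouring. 6 mm wells punched and each filled with 50 µL of compound stock or control. Plates incubated 35 °C for 24 h. Zone of growth inhibition diameter measured with vernier caliper.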

[3] = test system: Pseudomonas aeruginosa; test: Antimicrobial activity against Pseudomonas aeruginosa 2036 at 128 ug/disc at 35 degC after 24 hrs by agar-well diffusion assay; settings: for zone of inhibition at 128 µg/disc: Pseudomonas aeruginosa, 2036, 24 h, read-out: DIZ; summary of the method: as §2
[4] = test system: Bacillus subtilis; test: Antimicrobial activity against Bacillus subtilis 2250 at 35 degC after 18 to 24 hrs by NCCLS method based antimicrobial assay
[5] = test system: Bacillus subtilis; test: Antimicrobial activity against Bacillus subtilis 2250 at 128 ug/disc at 35 degC after 24 hrs by agar-well diffusion assay; summary of the method: as §2
[6] = test system: Escherichia coli; test: Antimicrobial activity against Escherichia coli 2109 at 128 ug/disc at 35 degC after 24 hrs by agar-well diffusion assay; settings: for zone of inhibition at 128 µg/disc: Escherichia coli, 2109, 24 h, read-out: DIZ; summary of the method: as §2
[7] = test system: Aspergillus niger; test: Antimicrobial activity against Aspergillus niger 545 at 128 ug/disc at 37 degC after 24 to 72 hrs by agar-well diffusion assay; settings: for zone of inhibition at 128 µg/disc: read-out: DIZ; for diameter of the inhibition zone (DIZ): in the assay text read “disc diffusion assay” for “agar-well diffusion assay”; summary of the method: as §1
[8] = test system: Aspergillus niger; test: Antimicrobial activity against Aspergillus niger 545 at 35 degC after 48 hrs by CLSI method based antimicrobial assay; settings: for MFC: read-out: MFC99.9
Summary of the method: (§3)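 Broth microdilution following CLSI guidelines over 256 to 1 µg/mL. MIC90 is the lowest concentration completely inhibiting growth. For MFC, 0.1 mL from each tube spread on agar and CFU counted after 48 h at 35 °C; MFC is lowest concentration killing 99.9% of inoculum. MFC/MIC ratio calculated: […], ≤4 as fungicidal.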

[9] = test system: Staphylococcus aureus; test: Antimicrobial activity against Staphylococcus aureus 2079 at 35 degC after 18 to 24 hrs by NCCLS method based antimicrobial assay; settings: for MBC: read-out: MBC99.9
[10] = test system: Escherichia coli; test: Antimicrobial activity against Escherichia coli 2109 at 35 degC after 18 to 24 hrs by NCCLS method based antimicrobial assay; settings: for MBC: read-out: MBC99.9
[11] = test system: Pseudomonas aeruginosa; test: Antimicrobial activity against Pseudomonas aeruginosa 2036 at 35 degC after 18 to 24 hrs by NCCLS method based antimicrobial assay; settings: for MBC: read-out: MBC99.9
[12] = test system: Candida albicans; test: Antimicrobial activity against Candida albicans 3471 at 35 degC after 48 hrs by CLSI method based antimicrobial assay; settings: for MFC: read-out: MFC99.9; summary of the method: as §3
[13] = test system: Aspergillus niger; test: Ratio of MFC99.9 to MIC90 for Aspergillus niger 545 at 35 degC after 48 hrs by CLSI method based antimicrobial assay; summary of the method: as §3
[14] = test system: Candida albicans; test: Ratio of MFC99.9 to MIC90 for Candida albicans 3471 at 35 degC after 48 hrs by CLSI method based antimicrobial assay; summary of the method: as §3

Molecule	diameter of the inhibition zone (DIZ) [2]	diameter of the inhibition zone (DIZ) [3]	MBC99.9 [4]	MIC [4]	diameter of the inhibition zone (DIZ) [5]	zone of inhibition at 128 µg/disc [6]	zone of inhibition at 128 µg/disc [7]	MIC ([8]; Aspergillus niger, 545, 48 h)	MBC99.9 [9]	MIC [9]	MIC [10]	MBC [10]	MBC99.9 [11]	MIC [11]	Ratio [13]	zone of inhibition at 128 µg/disc [1]	Ratio [14]	MFC99.9 [8]	MIC ([12]; Candida albicans, 3471, 48 h)	MFC ([12]; Candida albicans, 3471, 48 h)	other results
FC(F)(F)c1cc(/C(Cn2nnc3ccccc32)=N\Nc2nc(-c3ccc(Cl)cc3)cs2)cc(C(F)(F)F)c1	inactive	inactive	inactive	inactive	inactive	18.7 mm	19.7 mm	16 µg/mL (≈ 27.5 µM)	inactive	inactive	128 µg/mL (≈ 220 µM)	256 µg/mL (≈ 441 µM)	inactive	inactive	4	–	–	–	–	–	diameter of the inhibition zone (DIZ) [1]: inactive; MFC ([8]; Aspergillus niger, 545, 48 h): 64 µg/mL (≈ 110 µM); MFC99.9 [12]: inactive; MIC [12]: inactive
FC(F)(F)c1cc(/C(Cn2nnc3ccccc32)=N\Nc2nc(-c3cc(C(F)(F)F)cc(C(F)(F)F)c3)cs2)cc(C(F)(F)F)c1	inactive	inactive	inactive	inactive	inactive	16.4 mm	–	–	inactive	inactive	128 µg/mL (≈ 188 µM)	256 µg/mL (≈ 375 µM)	inactive	inactive	–	11.7 mm	2	inactive	128 µg/mL (≈ 188 µM)	256 µg/mL (≈ 375 µM)	diameter of the inhibition zone (DIZ) [7]: inactive; MIC [8]: inactive
Fc1ccc(/C(Cn2nnc3ccccc32)=N\Nc2nc(-c3ccc(Cl)cc3)cs2)cc1	–	–	inactive	inactive	inactive	–	21.4 mm	16 µg/mL (≈ 34.6 µM)	–	32 µg/mL (≈ 69.1 µM)	inactive	–	–	64 µg/mL (≈ 138 µM)	1	20.2 mm	4	–	16 µg/mL (≈ 34.6 µM)	64 µg/mL (≈ 138 µM)	zone of inhibition at 128 µg/disc [2]: 25.9 mm; zone of inhibition at 128 µg/disc [3]: 19.1 mm; MFC ([8]; Aspergillus niger, 545, 48 h): 16 µg/mL (≈ 34.6 µM); MBC [9]: 32 µg/mL (≈ 69.1 µM); MBC99.9 [10]: inactive; MBC [11]: 64 µg/mL (≈ 138 µM)
NYSTATIN	–	–	–	–	–	–	–	–	–	–	–	–	–	–	2	–	2	32 µg/mL	–	–	MIC [8]: 16 µg/mL; MFC99.9 [12]: 32 µg/mL; MIC [12]: 16 µg/mL
FC(F)(F)c1cc(-c2csc(N/N=C(/Cn3nnc4ccccc43)c3ccc(Cl)cc3)n2)cc(C(F)(F)F)c1	inactive	inactive	inactive	inactive	inactive	21.1 mm	–	–	inactive	inactive	32 µg/mL (≈ 55.1 µM)	64 µg/mL (≈ 110 µM)	inactive	inactive	–	13.7 mm	2	inactive	64 µg/mL (≈ 110 µM)	128 µg/mL (≈ 220 µM)	diameter of the inhibition zone (DIZ) [7]: inactive
Clc1ccc(-c2csc(N/N=C(/Cn3nnc4ccccc43)c3ccc(Br)cc3)n2)cc1	inactive	–	inactive	inactive	inactive	21.8 mm	15.2 mm	64 µg/mL (≈ 122 µM)	inactive	inactive	64 µg/mL (≈ 122 µM)	128 µg/mL (≈ 244 µM)	–	16 µg/mL (≈ 30.5 µM)	2	–	–	–	–	–	diameter of the inhibition zone (DIZ) [1]: inactive; zone of inhibition at 128 µg/disc [3]: 21.2 mm; MFC ([8]; Aspergillus niger, 545, 48 h): 128 µg/mL (≈ 244 µM); MBC [11]: 32 µg/mL (≈ 61.1 µM); MFC99.9 [12]: inactive; MIC [12]: inactive
O=[N+]([O-])c1ccc(-c2csc(N/N=C(/Cn3nnc4ccccc43)c3ccc(Cl)cc3)n2)cc1	inactive	–	inactive	inactive	inactive	–	13.6 mm	128 µg/mL (≈ 261 µM)	inactive	inactive	inactive	–	–	64 µg/mL (≈ 131 µM)	2	–	–	–	–	–	diameter of the inhibition zone (DIZ) [1]: inactive; zone of inhibition at 128 µg/disc [3]: 16.4 mm; diameter of the inhibition zone (DIZ) [6]: inactive; MFC ([8]; Aspergillus niger, 545, 48 h): 256 µg/mL (≈ 523 µM); MBC99.9 [10]: inactive; MBC [11]: 128 µg/mL (≈ 261 µM); MFC99.9 [12]: inactive; MIC [12]: inactive
O=[N+]([O-])c1ccc(/C(Cn2nnc3ccccc32)=N\Nc2nc(-c3ccc([N+](=O)[O-])cc3)cs2)cc1	inactive	inactive	inactive	inactive	inactive	17.5 mm	–	–	inactive	inactive	128 µg/mL (≈ 256 µM)	256 µg/mL (≈ 511 µM)	inactive	inactive	–	14.3 mm	2	inactive	64 µg/mL (≈ 128 µM)	128 µg/mL (≈ 256 µM)	diameter of the inhibition zone (DIZ) [7]: inactive; MIC [8]: inactive
Brc1ccc(/C(Cn2nnc3ccccc32)=N\Nc2nc(-c3ccc(Br)cc3)cs2)cc1	–	inactive	–	128 µg/mL (≈ 225 µM)	–	–	–	–	–	32 µg/mL (≈ 56.3 µM)	inactive	–	inactive	inactive	–	18.1 mm	2	inactive	32 µg/mL (≈ 56.3 µM)	64 µg/mL (≈ 113 µM)	zone of inhibition at 128 µg/disc [2]: 23.4 mm; MBC ([4]; read-out: MBC99.9): 256 µg/mL (≈ 450 µM); zone of inhibition at 128 µg/disc ([5]; Bacillus subtilis, 2250, 24 h, read-out: DIZ): 17.2 mm; diameter of the inhibition zone (DIZ) [6]: inactive; diameter of the inhibition zone (DIZ) [7]: inactive; MIC [8]: inactive; MBC [9]: 64 µg/mL (≈ 113 µM); MBC99.9 [10]: inactive
